Results gathered from unrelated publications.
Protocols differ between the studies behind these lines.

| SMILES | target or system | assay | system | conditions | measurement | value |
| --- | --- | --- | --- | --- | --- | --- |
| COc1cc(C)[nH]c(=O)c1CNC(=O)c1c(C)n([C@H](C)C2CCN(CC(F)(F)F)CC2)c2ccccc12 | KARPAS-422 | cell growth or viability | – | 8 days | GI50 | 0.39 µM |
| O=C(NC1CCC(CN2CCC(c3c[nH]c4ccccc34)CC2)CC1)c1[nH]c(=O)[nH]c(=O)c1F (stereo not shown) | HEK293 | cell growth or viability | – | – | IC50 | > 10 µM |
| Cc1cccc2c(CNCC3(N4CCCC4)COC3)c[nH]c12 | T98G | cell growth or viability | – | 30 µM, 48 h | viability | 34.1% |
| O=c1c2ccccc2[se]n1-c1ccccc1 | HEK293 | cell growth or viability, MTT | – | 125 µM, 72 h | inhibition | 43% |
| CO[C@H]1/C=C/O[C@@]2(C)Oc3c(C)c(O)c4c(O)c(c(/C=N/N5CCN(C)CC5)c(O)c4c3C2=O)NC(=O)/C(C)=C\C=C\[C@H](C)[C@H](O)[C@@H](C)[C@@H](O)[C@@H](C)[C@H](OC(C)=O)[C@@H]1C | Mycolicibacterium phlei | microbial growth | – | – | MIC | 0.03 µg/mL |
| COc1ccc(OC)c(C=CC(=O)NC2CCC(CN3CCC(c4c[nH]c5ccccc45)CC3)CC2)c1 (stereo not shown) | HEK293 | cell growth or viability | – | – | IC50 | > 10 µM |
| NNC(=O)c1ccncc1 | Mycolicibacterium phlei | microbial growth | – | – | MIC | > 8 µg/mL |
| Cc1cccc2[nH]cc(CNCC3(N4CCCC4)COC3)c12 | GBM6 | cell growth or viability | – | 30 µM, 48 h | viability | 77.5% |
| CCCCCCCc1cc(=O)c2ccccc2[nH]1 | HEK293 | cell growth or viability | – | – | IC50 | > 10 µM |
| C#C[C@]1(O)CC[C@H]2[C@@H]3CCc4cc(O)ccc4[C@H]3CC[C@@]21C | Vesicular stomatitis virus | viral entry, inhibitor | Vero C1008 | pseudovirus | IC50 | 25 to 70 µM |
| Oc1cccc(C2CCCN(CCc3c[nH]c4ccccc34)C2)c1 (stereo not shown) | HEK293 | cell growth or viability | – | – | IC50 | > 10 µM |
| CO[C@H]1/C=C/O[C@@]2(C)Oc3c(C)c(O)c4c(O)c(c(/C=N/N5CCN(C)CC5)c(O)c4c3C2=O)NC(=O)/C(C)=C\C=C\[C@H](C)[C@H](O)[C@@H](C)[C@@H](O)[C@@H](C)[C@H](OC(C)=O)[C@@H]1C | Mycobacterium avium | microbial growth | ATCC25291 | – | MIC | 3.1 µg/mL |
| Cc1ccc(-c2nc3ccc(C)cn3c2CC(=O)N(C)C)cc1 | Mycobacterium avium | microbial growth | – | 6 days | MIC | > 50 µM |
